Drawing on ChEMBL document CHEMBL1938319, “Design, synthesis, and in vitro antiproliferative activity of novel Dasatinib derivatives” (Bioorg Med Chem Lett, 2012), this text covers inhibition of growth and IC50 for 13 molecules.

For test [1], the system named is K562. Briefly: Growth inhibition of human K562 cells at 10 uM after 72 hrs by WST-8 reagent based MTT assay. The conditions noted are these: K562, 72 h, read-out: GI. The class given is functional. An outline of the steps:
(§1)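 Single-concentration screen at 10 μM on K562 or U937 cells in RPMI1640 with 10% FBS, 5.0 × 10³ cells/well, settled 4 h, then 72 h exposure at 37 °C, 5% CO₂. WST-8/1-methoxyphenazinium reagent added for 1.5 h. A450 read with 650 nm correction. Growth given as % absorbance relative to vehicle control, averaged over three independent experiments.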

In test [2] the test system is U-937. Briefly: Growth inhibition of human U937 cells at 10 uM after 72 hrs by WST-8 reagent based MTT assay. The class given is functional. Particulars: U-937, 72 h, read-out: GI. An outline of the steps: as §1
In test [3] the test system is K562. Briefly: Cytotoxicity against human K562 cells after 72 hrs by WST-8 reagent based MTT assay. It counts as functional, cell-based. The conditions noted are these: K562, 72 h. An outline of the steps: (§2)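 K562 or U937 cells in RPMI1640 with 10% FBS, 5.0 × 10³ cells/well, settled 4 h at 37 °C, 5% CO₂. Exposed to compound for 72 h. Medium removed, then WST-8 reagent (5 mM WST-8, 0.2 mM 1-methoxyphenazinium salt, 150 mM NaCl) added for 1.5 h at 37 °C. Absorbance read at 450 nm, corrected at 650 nm, as % of vehicle control. IC50 from concentration–response curve fitting. Three independent experiments averaged.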

For test [4], the system named is U-937. Briefly: Cytotoxicity against human U937 cells after 72 hrs by WST-8 reagent based MTT assay. It counts as functional, cell-based. Particulars: U-937, 72 h. An outline of the steps: as §2

For the molecule `Cc1nc(Nc2ccc3sc(C(=O)Nc4c(C)cccc4Cl)cc3c2)cc(N2CCC(C)CC2)n1`, the inhibition of growth at 10 µM was determined as 20.5% in the test on K562 [1] and 24.6% in the test on U-937 [2]. Moreover, the IC50 in the test on K562 [3] worked out at 22.2 µM; with U-937 [4], 20.6 µM.

Regarding `Cc1nc(Nc2ccc3sc(C(=O)Nc4c(C)cccc4Cl)cc3c2)cc(N2CCN(C)CC2)n1`, the inhibition of growth at 10 µM in the test on K562 [1] was determined as 32.4%; in the test on U-937 [2], 40.6%. In addition, the IC50 with K562 [3] was determined as 17 µM; with U-937 [4], 15 µM.

As for `Cc1nc(Nc2ccc3sc(C(=O)Nc4c(C)cccc4Cl)cc3c2)cc(N2CCCCC2)n1`, the figures for the inhibition of growth at 10 µM in the test on K562 [1] and in the test on U-937 [2] were 8.78% and 20.6%, respectively. In the test with U-937 [4], the half-maximal inhibitory concentration (IC50) is 20 µM.

In the case of `Cc1nc(Nc2ncc(C(=O)Nc3c(C)cccc3Cl)s2)cc(N2CCN(CCO)CC2)n1` [DASATINIB], the values for the inhibition of growth at 10 µM in the test on K562 [1] and in the test with U-937 [2] were 37.4% and 37.2%, respectively. Further, the IC50 in the test with K562 [3] is 12.8 µM; with U-937 [4], 13.6 µM.

Take `CCN(CCO)CCCOc1cc2ncnc(Nc3ccc4sc(C(=O)Nc5c(C)cccc5Cl)cc4c3)c2cc1OC`: the inhibition of growth at 10 µM was found to be 59.8% in the test with K562 [1] and 76.9% in the test on U-937 [2]. Besides, the IC50 in the test on K562 [3] came out at 8.97 µM; in the test on U-937 [4], 4.25 µM.

On to `COc1cc2c(Nc3ccc4sc(C(=O)Nc5c(C)cccc5Cl)cc4c3)ncnc2cc1OCCCN1CCCCC1C` (stereo not drawn), for which the inhibition of growth at 10 µM in the test with K562 [1] is 84.2%; in the test on U-937 [2], 80.2%. Also, the figures for the IC50 in the test on K562 [3] and in the test with U-937 [4] were 2.15 µM and 3.45 µM, respectively.

For the molecule `Cc1nc(Nc2ccc3sc(C(=O)Nc4c(C)cccc4Cl)cc3c2)cc(N2CCN(CCO)CC2)n1`, the inhibition of growth at 10 µM turned out to be 27.8% in the test on K562 [1] and 37.1% with U-937 [2]. Also, the IC50 was 21.9 µM in the test on K562 [3] and 13.7 µM in the test with U-937 [4].

Regarding `COc1cc2c(Nc3ccc4sc(C(=O)Nc5c(C)cccc5Cl)cc4c3)ncnc2cc1OCCCN1CCCCC1`, the inhibition of growth at 10 µM with K562 [1] is 71.8%; in the test with U-937 [2], 75.7%. Also, the results for the IC50 with K562 [3] and in the test with U-937 [4] were 4.01 µM and 4.34 µM, respectively.

With `CCN1CCN(c2cc(Nc3ccc4sc(C(=O)Nc5c(C)cccc5Cl)cc4c3)nc(C)n2)CC1`, the inhibition of growth at 10 µM was 33.9% in the test with K562 [1] and 46.5% with U-937 [2]. The half-inhibitory concentration (IC50) in the test with K562 [3] came to 16.9 µM; in the test with U-937 [4], 13.1 µM.

In the case of `CCN(CC)CCCOc1cc2ncnc(Nc3ccc4sc(C(=O)Nc5c(C)cccc5Cl)cc4c3)c2cc1OC`, the values for the inhibition of growth at 10 µM with K562 [1] and with U-937 [2] were 72.5% and 78%, respectively. Moreover, the IC50 in the test with K562 [3] came out at 3.55 µM; with U-937 [4] it was 4.01 µM.

On to `Cc1nc(Nc2ccc3sc(C(=O)Nc4c(C)cccc4Cl)cc3c2)cc(N2CCOCC2)n1`, for which the inhibition of growth at 10 µM in the test on K562 [1] stood at 13.9%; with U-937 [2], 8.37%.

`COc1cc2c(Nc3ccc4sc(C(=O)Nc5c(C)cccc5Cl)cc4c3)ncnc2cc1OCCCN1CCOCC1`: the inhibition of growth at 10 µM turned out to be 9.99% with K562 [1] and 56.2% with U-937 [2]. In the test with U-937 [4], this molecule came in with an IC50 of 9.09 µM.

As for `COc1cc2c(Nc3ccc4sc(C(=O)Nc5c(C)cccc5Cl)cc4c3)ncnc2cc1OCCCN1CCN(C)CC1`, the results for the inhibition of growth at 10 µM in the test on K562 [1] and in the test with U-937 [2] were 51.2% and 76%, respectively. For the same molecule, the figures for the IC50 in the test with K562 [3] and with U-937 [4] were 9.88 µM and 3.48 µM, respectively.
